Assay results pooled from the literature.
Each line is one published result; the experiments were not run side by side.
Effect on: enzyme activity
Action: inhibitor
FGFR1: Fibroblast growth factor receptor 1 (FGFR1, Homo sapiens, UniProt P11362)

COc1cc(Cl)c(C(=O)N[C@@H](CN[C@H]2CC[C@@H](N)CC2)Cc2ccc(C#N)cc2)cc1-c1ccc(CN[C@H](C)c2ccc(C)cc2)o1  remaining activity (FGFR1; 1 µM): 94%
CCN(CC)CCNC(=O)c1c(C)[nH]c(/C=C2\C(=O)Nc3ccc(F)cc32)c1C  remaining activity (FGFR1; 1 µM): 22%
O=C(Nc1cnn(-c2csc(C(=O)NC3COC3)c2)c1)Nc1c(F)cccc1Cl  remaining activity (FGFR1; 5 µM): 91.4%
COc1cc(Nc2cnc(C#N)c(O[C@H](C)CN(C)C)n2)ncc1-c1cnn(C)c1  remaining activity (FGFR1; radiometric; 10 µM): 39%
CCCOc1ccc(OC)c(F)c1C(=O)c1ccc(C(=O)N[C@@H]2CNC[C@H]2NC(=O)c2ccc3[nH]ncc3c2)cc1  remaining activity (FGFR1; 10 µM): 28%
Nc1nc(NC2CCCCC2)sc1C(=O)c1ccccc1  remaining activity (FGFR1; 10 µM): 97%
Oc1cccc(-c2nc(N3CCOCC3)c3oc4ncccc4c3n2)c1  remaining activity (FGFR1; 10 µM): 118%
Cc1cnc(NC2CCOCC2)nc1-n1cnc(C(=O)NC(CN)c2cc(F)cc(Cl)c2)c1 (stereo not drawn)  remaining activity (Fibroblast growth factor receptor 1 (FGFR1, Homo sapiens, UniProt P11362, V561M); radiometric; 1 µM): 104%
Cc1[nH]c(/C=C2\C(=O)Nc3ccc(F)cc32)c(C)c1C(=O)N[C@H]1CCN(C(=O)N(C)C)C1  remaining activity (FGFR1; 1 µM): 90%
CC(C)(C)c1nc2c(s1)c1nc(N)ncc1c1ccc(NS(=O)(=O)c3c(F)cccc3F)c(F)c12  remaining activity (FGFR1; radiometric; 1 µM): 90%
FC(F)c1nc2ccccc2n1-c1nc(N2CCOCC2)nc(N2CCOCC2)n1  remaining activity (FGFR1; 10 µM): 102%
CC(C)(C)C(=O)c1sc(NC2CCCCC2)nc1N  remaining activity (FGFR1; 10 µM): 87%
